# pIC50: −log10 of the molar value. Active and inactive are the calls of the source. The calls are words filed in the database; no cut-off is given here.
# Experiments:
# c-Myc/Max [1] = target: T1, c-Myc/Max (Homo sapiens, UniProt P01106+P61244); test: Disruption of human recombinant c-Myc-Max(S)/DNA (unknown origin) binding assessed as complex level at 100 uM by electrophoretic mobility shift assay relative to control; format: protein-complex assay
# Outline: (§1)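 Recombinant c-Myc 353–437 bHLH-ZIP with full-length Max(S), or Max(L) alone, from E. coli (His₆ removed by TEV), each 30 nM, with 30 nM HEX-labelled double-stranded oligonucleotide bearing a c-Myc site; buffer 1× PBS pH 7.3, 1 mM EDTA, 0.1% NP40, 5% glycerol, 1 mM DTT, 400 µg/mL BSA; complex level relative to DMSO control; three independent EMSAs.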
# Daudi = test: Antiproliferative activity against c-Myc-overexpressing human Daudi cells after 3 days by MTT assay; format: functional, cell-based; conditions: 72 h
# Outline: (§2)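 Cells at >90% viability seeded at 2×10³ cells/well in fresh growth medium with 10-point serial dilutions of compound; 3-day incubation; viability by MTT, relative to untreated cells; each point in at least triplicate; IC50 from dose–response. HO15.19-wt-Myc are myc−/− rat fibroblasts with c-Myc restored by stable retroviral transduction.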
# c-Myc/Max [2] = target: T1, c-Myc/Max; test: Disruption of human recombinant c-Myc-Max/DNA (unknown origin) binding assessed as complex level by electrophoretic mobility shift assay relative to control; format: protein-complex assay; outline: as §1
# [3] = Antiproliferative activity against c-Myc-overexpressing human HL60 cells after 3 days by MTT assay; format: functional, cell-based; conditions: HL-60, 72 h; outline: as §2
# [4] = Cell cycle arrest in human HL60 cells assessed as accumulation at G0/G1 phase at 20 uM after 24 hrs by propidium iodide staining-based flow cytometric analysis (reference value: 39%); format: functional; conditions: HL-60
# [5] = Cell cycle arrest in human HL60 cells assessed as accumulation at S phase at 20 uM after 24 hrs by propidium iodide staining-based flow cytometric analysis (reference value: 49%); format: functional; conditions: HL-60
# c-Myc/Max [6] = target: T1, c-Myc/Max; test: Induction of dissociation of […]-Max in human HL60 cells at 40 to 72 uM after 6 hrs by Co-immunoprecipitation (Co-IP) assay; format: cell-based; conditions: HL-60
# Outline: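 About 5×10⁶ HL60 cells exposed 6 h to compound or DMSO; lysed in IP buffer; 300 µg cleared lysate immunoprecipitated overnight at 4 °C with anti-Max (1:200) and protein G-Sepharose; 10% SDS-PAGE, immunoblot with anti-c-Myc 9E10 (1:1000); input lysate kept for comparison.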
# [7] = Cell cycle arrest in human HL60 cells assessed as accumulation at G0/G1 phase at 40 uM after 24 hrs by propidium iodide staining-based flow cytometric analysis (reference value: 39%); format: functional; conditions: HL-60
# [8] = Cell cycle arrest in human HL60 cells assessed as accumulation at G2/M phase at 40 uM after 24 hrs by propidium iodide staining-based flow cytometric analysis (reference value: 11.2%); format: functional; conditions: HL-60
# [9] = Cell cycle arrest in human HL60 cells assessed as accumulation at S phase at 40 uM after 24 hrs by propidium iodide staining-based flow cytometric analysis (reference value: 49%); format: functional; conditions: HL-60
# [10] = Cell cycle arrest in human HL60 cells assessed as accumulation at G2/M phase at 20 uM after 24 hrs by propidium iodide staining-based flow cytometric analysis (reference value: 11.2%); format: functional; conditions: HL-60
# T1 sequence (P01106 whole entry): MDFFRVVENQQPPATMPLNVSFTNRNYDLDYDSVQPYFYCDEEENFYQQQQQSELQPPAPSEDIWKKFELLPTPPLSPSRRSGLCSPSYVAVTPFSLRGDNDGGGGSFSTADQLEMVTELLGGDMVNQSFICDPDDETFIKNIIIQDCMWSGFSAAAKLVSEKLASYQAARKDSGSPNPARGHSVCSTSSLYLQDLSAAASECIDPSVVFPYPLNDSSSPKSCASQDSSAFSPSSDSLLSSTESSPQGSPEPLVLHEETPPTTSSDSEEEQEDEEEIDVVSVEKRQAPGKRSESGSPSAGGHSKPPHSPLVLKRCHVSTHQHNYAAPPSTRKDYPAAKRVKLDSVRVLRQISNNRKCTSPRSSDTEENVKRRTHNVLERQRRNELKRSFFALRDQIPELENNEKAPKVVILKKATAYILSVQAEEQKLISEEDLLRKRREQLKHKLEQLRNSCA
# T1 sequence (P61244 whole entry): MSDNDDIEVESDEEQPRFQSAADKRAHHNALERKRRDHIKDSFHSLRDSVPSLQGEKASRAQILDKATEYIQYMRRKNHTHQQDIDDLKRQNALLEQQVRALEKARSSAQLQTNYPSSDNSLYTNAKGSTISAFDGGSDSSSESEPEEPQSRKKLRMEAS
SMILES,Activity (c-Myc/Max [1]),other results
CC(C)COc1cc(C(=O)O)ccc1NC(=O)c1ccc(N)c(OC2Cc3ccccc3C2)c1,87%,
COC(=O)c1ccc(NC(=O)c2ccc([N+](=O)[O-])c(OC3Cc4ccccc4C3)c2)c(OCC(C)C)c1,90%,
CC(C)COc1cc(NC(=O)c2ccc([N+](=O)[O-])cc2OCC(C)C)ccc1C(=O)O,96%,
COC(=O)c1ccc(NC(=O)c2ccc([N+](=O)[O-])c(OCc3cccc4ccccc34)c2)c(OCC(C)C)c1,109%,
COC(=O)c1ccc(NC(=O)c2ccc([N+](=O)[O-])c(OC(C)C)c2)c(OCc2ccccc2)c1,73%,
COC(=O)c1ccc(NC(=O)c2ccc([N+](=O)[O-])c(OCc3ccccc3)c2)c(OC2Cc3ccccc3C2)c1,112%,
CC(C)COc1nc(C(=O)O)ccc1NC(=O)c1ccc([N+](=O)[O-])c(OCC(C)C)n1,0%,pIC50 (Daudi): 4.95; pIC50 (c-Myc/Max [2]): 4.62; pIC50 [3]: 4.52
O=C(O)c1ccc(NC(=O)c2ccc([N+](=O)[O-])cc2)cc1,87%,
COC(=O)c1ccc(NC(=O)c2ccc([N+](=O)[O-])c(OCc3ccccc3)c2)c(OCc2ccccc2)c1,85%,
CC(C)COc1cc(C(=O)O)ccc1NC(=O)c1ccc([N+](=O)[O-])c(OCc2ccccc2)c1,,pIC50 (Daudi): 4.59; pIC50 (c-Myc/Max [2]): 4.37
CC(C)COc1nc(C(=O)Nc2ccc(C(=O)O)nc2OCC(C)C)ccc1N,79%,
COC(=O)c1ccc(NC(=O)c2ccc([N+](=O)[O-])c(OCc3cccc4ccccc34)c2)c(OC2Cc3ccccc3C2)c1,117%,
CCc1ccc(/C=C2\SC(=S)NC2=O)cc1,,Activity [4]: 48%; Activity [5]: 42%; Activity (c-Myc/Max [6]): inactive; Activity [7]: 59.3%; Activity [8]: 5.6%; Activity [9]: 35%; Activity [10]: 10%
COC(=O)c1ccc(NC(=O)c2ccc([N+](=O)[O-])c(OC3Cc4ccccc4C3)c2)c(OCc2ccccc2)c1,78%,
COC(=O)c1ccc(NC(=O)c2ccc([N+](=O)[O-])c(OCc3cccc4ccccc34)c2)c(OCc2ccccc2)c1,88%,
COC(=O)c1ccc(NC(=O)c2ccc([N+](=O)[O-])c(OC(C)C)c2)c(OC2Cc3ccccc3C2)c1,109%,
COC(=O)c1ccc(NC(=O)c2ccc([N+](=O)[O-])c(OC3Cc4ccccc4C3)c2)c(OC2Cc3ccccc3C2)c1,100%,

# Continued, in another order:
Activity (c-Myc/Max [1]),SMILES,other results
47%,CC(C)Oc1cc(C(=O)O)ccc1NC(=O)c1ccc([N+](=O)[O-])c(OC(C)C)c1,
99%,CC(C)COc1cc(C(=O)N(CC(=O)O)CC(=O)O)ccc1NC(=O)c1ccc([N+](=O)[O-])c(OCC(C)C)c1,
99%,CC(C)COc1cc(C(=O)Nc2ccc(C(=O)O)cc2OCC(C)C)ccc1NC(=O)C(=O)O,
75%,COC(=O)c1ccc(NC(=O)c2ccc([N+](=O)[O-])c(OCc3ccccc3)c2)c(OCC(C)C)c1,
100%,CC(C)COc1cc(C(=O)O)ccc1NC(=O)c1ccc([N+](=O)[O-])c(OCc2ccccn2)c1,
105%,CC(C)COc1cc(C(=O)Nc2ccc(C(=O)O)cc2OCC(C)C)ccc1N,
97%,CC(C)COc1cccc(C(=O)Nc2ccc(C(=O)O)cc2OCC(C)C)c1,
104%,CC(C)COc1cc(C(=O)Nc2ccc(C(=O)O)cc2OCc2ccccc2)ccc1[N+](=O)[O-],
75%,CC(C)COc1cc(C(=O)Nc2ccc(C(=O)O)cc2OCc2cccnc2)ccc1[N+](=O)[O-],
90%,CC(C)COc1cc(C(=O)O)ccc1NC(=O)c1ccc([N+](=O)[O-])cc1,
112%,COC(=O)c1ccc(NC(=O)c2ccc([N+](=O)[O-])c(OCC(C)C)c2)c(OCC(C)C)c1,
116%,CC(C)COc1cc(C(=O)Nc2ccc(C(=O)O)cc2OCc2ccccn2)ccc1[N+](=O)[O-],
0%,CC(C)COc1cc(C(=O)O)ccc1NC(=O)c1ccc([N+](=O)[O-])c(OCC(C)C)c1,pIC50 (Daudi): 4.64; pIC50 (c-Myc/Max [2]): 4.69; pIC50 [3]: 4.40
0%,CC(C)COc1cc(C(=O)O)ccc1NC(=O)c1ccc([N+](=O)[O-])c(OCC(C)C)n1,pIC50 (Daudi): 4.95; pIC50 (c-Myc/Max [2]): 4.36; pIC50 [3]: 4.67
94%,COc1cc(C(=O)O)ccc1NC(=O)c1ccc([N+](=O)[O-])c(OC)c1,
65%,CC(C)COc1cc(C(=O)O)ccc1NC(=O)c1ccc([N+](=O)[O-])c(OC2Cc3ccccc3C2)c1,
107%,CC(C)COc1cc(C(=O)NCC(=O)O)ccc1NC(=O)c1ccc([N+](=O)[O-])c(OCC(C)C)c1,
81%,CC(C)COc1cc(C(=O)Nc2ccc(C(=O)O)cc2)ccc1[N+](=O)[O-],
0%,CCOC(=O)C(=O)Nc1ccc(C(=O)Nc2ccc(C(=O)O)cc2OCC(C)C)cc1OCC(C)C,pIC50 (Daudi): < 4.30; pIC50 (c-Myc/Max [2]): 5.25; pIC50 [3]: < 4.30
89%,CC(C)COc1cc(C(=O)Nc2ccc(C(=O)O)cc2OCC(C)C)ccc1NC(=O)COCC(=O)O,
120%,CC(C)COc1cc(C(=O)O)ccc1NC(=O)c1ccc([N+](=O)[O-])cc1OCC(C)C,
80%,CC(C)COc1cc(NC(=O)c2ccc([N+](=O)[O-])c(OCC(C)C)c2)ccc1C(=O)O,
87%,CC(C)COc1cc(C(=O)Nc2ccc(C(=O)O)cc2OCc2ccncc2)ccc1[N+](=O)[O-],
70%,COC(=O)c1ccc(NC(=O)c2ccc([N+](=O)[O-])c(OC(C)C)c2)c(OCC(C)C)c1,
